# Data published in ChEMBL document CHEMBL4513216, “Probing the Open Global Health Chemical Diversity Library for Multistage-Active Starting Points for Next-Generation Antimalarials” (ACS Infect Dis, 2020).
# Experiment: Toxicity liver stage against HepG2, at 10uM
# Type: cell-based
# Design: test concentration 10 uM, cell line HepG2-A16-CD81EGFP
# Settings: human, HepG2-A16-CD81EGFP cells; read-out: INHIBITION
# Outline: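 Uninfected HepG2-A16-CD81EGFP cells, 3 × 10^3 per well, 1536-well, plated on prespotted compound at 10 μM final, parasite-free screening media added to match infected plates; puromycin 10 μM positive, DMSO 0.5% negative; run in parallel with 48 h PbLuc assay at 37 °C, 5% CO2; viability by CellTiter-Glo luminescence, normalized to controls.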
row,Compound,cytotoxicity at 10 µM
1,Cc1csc(CNC(=O)NC2CCN(c3ncccn3)CC2)n1,-10.6%
2,CN(c1ncccc1CNCc1ncc[nH]1)C1CCCCC1,-7.28%
3,O=C(CCn1cc(Cl)cn1)Nc1ncccn1,-5.32%
4,O=C(NCc1ccc(F)cc1)NCC1(N2CCOCC2)CCSC1 (configuration not stated),1.84%
5,Cc1cnn(CC2CCCCN2CCn2cncn2)c1 (configuration not stated),6.26%
6,CC(C)(C)C(=O)Nc1cnn(-c2ccccc2S(C)(=O)=O)c1,3.65%
7,COCC1CN(Cc2ccoc2)Cc2cn(CC3CCCC3)nc21 (configuration not stated),4.32%
8,O=C1CC[C@H]2[C@H](CCN2C(=O)N2CCCC2)N1Cc1ccncc1,-2.04%
9,O=C(CCn1cnnn1)N1CCCC(CO)(CCc2ccccc2)C1 (configuration not stated),5.26%
10,O=C(Nc1ccc2c(c1)OC1(CCCC1)O2)c1ccc(=O)[nH]n1,0.887%
11,CN(C)c1ccc(C(=O)NCC2(c3ccccc3)CCOCC2)cc1,6.52%
12,COc1ccc(-c2noc([C@@H]3C[C@@H](O)CN3C3CCCCC3)n2)cc1,3.25%
13,Cc1cc(C)nc(CCNC(=O)C(c2ccc(F)cc2)N(C)C)n1 (configuration not stated),-40.1%
14,CNC(=O)c1cn2cc(-c3ccccc3Cl)n(CC3CC3)c(=O)c2n1,0.562%
15,Cc1cc(C)c(CNC(=O)NCC(O)c2ccc(Cl)cc2)c(=O)[nH]1 (configuration not stated),-7.03%
16,COc1ccc(CCN2C(=O)O[C@@H]3CN(C)C[C@@H]32)cc1,-2%
17,Cc1nn(CC(C)C)c(N(C)C)c1CNCc1ccc(CO)c(F)c1,-14.4%
18,O=C(NCc1cscn1)NC1CCN(c2ncccc2Cl)C1 (configuration not stated),-1.24%
19,COc1ccc(Cl)cc1NCC(=O)N(Cc1ccccn1)C1CC1,8.13%
20,O=C(c1cc2c(s1)CCC2)N1CCCC1Cn1cccn1 (configuration not stated),-3.12%
21,O=C(Cc1cccs1)N1C[C@@H]2OCCN(CC3CCCC3)[C@@H]2C1,-4.75%

row,Compound,cytotoxicity at 10 µM
1,O=c1cc(N2CCOCC2)cnn1CCc1ccc(F)cc1,8.01%
2,CCc1ncc(C(=O)N2CCCN(C3CCCC3)CC2)cn1,-7.38%
3,CN1CCN(Cc2cnc3n2CCN(C(=O)c2ccoc2)C3)CC1,-80.7%
4,Clc1cccc(-n2cnnn2)c1N1CCCCC1,17.4%
5,Cc1cc(C)n(C2CCCN(C(=O)Cc3cn4ccsc4n3)C2)n1 (configuration not stated),-6.07%
6,O=C(c1ccc(Cl)cc1)N1CCC(N2CCNC2=O)CC1,12.6%
7,COc1cccc(CNC(=O)C(c2cccc(F)c2)N2CCOCC2)c1 (configuration not stated),-6.24%
8,CC1CN(c2ccc(CNC(=O)c3ccn(C)c(=O)c3)cn2)CCO1 (configuration not stated),2.82%
9,CC(C)CN1CCCC2(CCN(c3ccccn3)C2)C1 (configuration not stated),-1.22%
10,O=C(CCc1cccc(Cl)c1Cl)N1CCOCC1c1ncon1 (configuration not stated),-2.33%
11,O=C(C1CCCc2[nH]ncc21)N1CCCC1 (configuration not stated),8.53%
12,CC(C)CNC(=O)N1C[C@@H]2C[C@H](C(=O)NCc3ccccc3)[C@H](C1)O2,-0.924%
13,Cc1cc(NC(=O)N(CC2CCOC2)C2CC2)no1 (configuration not stated),-0.457%
14,Cc1cnn(CC(=O)N2CCC(c3ccn4nccc4n3)CC2)c1,3.24%
15,CC(CNS(C)(=O)=O)Oc1cccc(Cl)c1 (configuration not stated),4.6%
16,Cc1cn2c(n1)CCC(NS(=O)(=O)c1sc(C)nc1C)C2 (configuration not stated),-20.8%
17,Cc1ccc(NC(=O)C2CSCN2C(=O)c2cccnc2)c(C)c1 (configuration not stated),-1.9%
18,O=C(c1ccc(=O)[nH]n1)N1CCNCC1c1ccccc1 (configuration not stated),-2.44%
19,NC(=O)CCNC(=O)C1(N2CCCCC2)Cc2ccccc2C1,-8.56%
20,COc1ccc(COCC(O)CNC(=O)Cc2ccc(C)cc2)cc1 (configuration not stated),-5.62%
21,Cc1cnccc1N1CCCN(C(=O)CCCS(N)(=O)=O)CC1,-18.7%

row,Compound,cytotoxicity at 10 µM
1,Cc1cc(CN2CCCC(CNC(=O)Cn3cccn3)C2)oc1C (configuration not stated),6.2%
2,O=C(c1ccc2c(c1)OCO2)N1CCC(C(=O)O)(c2ccccc2)CC1,7.33%
3,CN(C)C1CC2(CCN(C(=O)c3csnn3)CC2)c2ccccc21 (configuration not stated),-138%
4,Cc1ccccc1C(C(=O)NCCN1CCC(CO)CC1)N(C)C (configuration not stated),-4.5%
5,Cc1ccc(OCC2CCCN(CC3CCOCC3)C2)cc1 (configuration not stated),16.1%
6,COc1c(C2CCCN2C(=O)c2ccoc2)c(C)nn1C (configuration not stated),4%
7,O=C(c1ccccc1)N1CCOC2CNCC[C@H]21 (some centres not stated),-114%
8,CCN1CC2(CC1=O)CN(C(C)=O)CCN(S(C)(=O)=O)C2 (configuration not stated),0.38%
9,CCc1ncnc2c1CCN(C(=O)c1cccn1C)CC2,-73.5%
10,CCN(CC)c1ccc(CNC(=O)c2ccccn2)cn1,10.8%
11,COc1cc2c(cc1C(=O)N1CC(c3ccncc3)C1)CCC2,0.545%
12,O=C(NCC1CCS(=O)(=O)C1)c1sccc1-c1ccc(F)cc1 (configuration not stated),-1.79%
13,CCCNC(=O)c1ccc(S(=O)(=O)NCC2(O)CCCNC2)cc1 (configuration not stated),-48.3%
14,CC(NC(=O)CNS(C)(=O)=O)c1ccccc1Oc1ccccc1 (configuration not stated),4.69%
15,CN1CCC(C(=O)NCCC2CN(c3cnn(C)c(=O)c3)CCO2)CC1 (configuration not stated),5.75%
16,CCN1CCC2(CCN(Cc3nccs3)CC2)C1=O,-0.311%
17,CC(C)(N)c1cn(C2CCN(C3CCSCC3)CC2)nn1,-10.7%
18,O=C1NCCO[C@H]2CN(C(=O)Cc3ccco3)CC[C@@H]12,-105%
19,CC(C)c1nc(NS(=O)(=O)c2ccccc2Cl)no1,10%
20,COc1ccc(CN2CCO[C@H]3[C@H](Oc4ccccn4)CC[C@@H]32)cc1,21.5%
21,CCc1ccc(C2CC(=O)Nc3cc(OC)c(NS(C)(=O)=O)cc32)o1 (configuration not stated),3.25%

row,Compound,cytotoxicity at 10 µM
1,O=C(NC1CCC1)[C@H]1C[C@H]2CN(CC3CC3)C[C@@H]1O2,7.55%
2,CC(C)(C)c1noc(CCC(=O)N2CCNC(=O)C2)n1,-4.96%
3,COCCc1noc(CN(C)c2cc(C)ncn2)n1,11.9%
4,CN(c1ncc(C(=O)Nc2ccccc2)c(N)n1)C1CCCCC1,-6.21%
5,CC1CCN(C(=O)c2cccc(CN3CCOCC3)c2)CC1,8.07%
6,Cc1nc(-c2ccsc2)ccc1C(=O)N(C)CC(F)(F)F,-1.54%
7,CCCc1nc(C)cc(N2Cc3cnn(CCO)c3C2)n1,-129%
8,O=C(CSCC1CC1)N1CCc2[nH]nc(COc3ccccc3)c2C1,-7.01%
9,CN(Cc1nnc2n1CCC2)C(=O)c1ccc2c(c1)OCCO2,-17.8%
10,Cc1noc(C2CCC3(CCN(C(=O)c4ccncn4)CC3)O2)n1 (configuration not stated),5.76%
11,Cc1cncc(C(=O)N2CCNCC2C(=O)Nc2ccc(C)nc2)c1 (configuration not stated),-5.19%
12,CNc1cc(C2CN(Cc3scnc3C)CCO2)nc(C)n1 (configuration not stated),-24.7%
13,Cc1ccc(NC(=O)[C@@H]2C[C@H](C(=O)O)CN(Cc3sccc3C)C2)cn1,11%
14,Cc1ccc(C(=O)N(CC2CCCO2)c2ccncc2)o1 (configuration not stated),-3.08%
15,COc1ccc(CNC(=O)C2=NN(c3ccc(C)cc3)C(=O)CN2)cc1,17.5%
16,Cc1n[nH]c(C2CN(CC(=O)NCc3sccc3C)CCO2)n1 (configuration not stated),-4.75%
17,Cc1nc(C2CCCN(C(=O)CN3CCCC3=O)C2)sc1C (configuration not stated),-6.96%
18,CCOCCNC(=O)Cc1cccc(I)c1,9.62%
19,Cc1ccnc(CC(C)N(C)c2cc(CN)nc(C)n2)c1 (configuration not stated),-48.9%
